19 molecules from ChEMBL document CHEMBL1131003, “Nonsymmetric P2/P2' cyclic urea HIV protease inhibitors. Structure-activity relationship, bioavailability, and resistance profile of monoindazole-substituted P2 analogues” (J Med Chem, 1998) can be followed below.

Data set [1] can be described thus: Peak plasma concentration was measured in dogs. The data set is classed as ADME, organism-based, Canis lupus familiaris. The settings on record: dog.
Data set [2] has as its target Human immunodeficiency virus type 1 protease (Human immunodeficiency virus 1, UniProt Q72874). Description: Inhibitory activity against HIV protease. In outline: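 Ki for HIV protease, measured by cleavage of a fluorescent substrate with HPLC analysis, following the earlier method.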
Another data set has as its system MT2. Nature of the data set: Antiviral potency evaluated by measuring accumulation of viral RNA transcripts 3 days after infection of MT-2 cells with HIV-1 RF. It is filed as functional. The settings on record: Homo sapiens, MT2, 72 h.
For data set [3], the target named is Human immunodeficiency virus type 1 protease (Human immunodeficiency virus 1) (UniProt Q72874). Nature of the data set: Antiviral activity against ritonavir virus (HIV-1 mutated at 46I/63P/71V/82F/84V and resistant to ritonavir). It is filed as functional. The method, boiled down:
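Mutant HIV-1 viruses carrying protease substitutions seen in ritonavir- or indinavir-treated patient isolates; the ritonavir virus carries 46I/63P/71V/82F/84V. IC90 read from a viral p24 readout, following the earlier method.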

Data set [4] has the same target. Description: Antiviral activity against mutant virus HIV-1 mutant (84V) strain. The data set is classed as functional. In outline: (§1)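 I84V single and I84V/V82F double mutant HIV-1, both from in vitro selection under a cyclic urea inhibitor. IC90 measured by yield reduction assay.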
For data set [5] the target is unchanged. Description: Antiviral activity against mutant virus HIV-1 mutant (84V/82F) strain. The data set is classed as functional. In outline: as §1
Data set [6] has the same target. Nature of the data set: Antiviral activity against indinavir virus (HIV-1 mutated at 10R/63P/71V/82T/84V and resistant to indinavir).
Data set [7] is described as follows: Oral bioavailability in dog (dose 10 mg/kg). The data set is classed as ADME, organism-based, Canis lupus familiaris. Conditions: in vivo. The method, boiled down:
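Dogs, n = 3 per group, given 10 mg/kg in a propylene glycol/polyethylene glycol 400/water formulation, dosed orally and intravenously. F% = AUC po/AUC iv, with AUC from time zero to infinity of the plasma concentration-time curve, normalized for dose.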

Molecules are shown by their SMILES.

Usually Cmax stands for the maximum level reached in the sampled fluid or tissue. One may read the Ki as the dissociation constant of the complex between target and ligand, obtained from inhibition or displacement. A higher Ki goes with a looser hold on the target. The IC90 is the concentration at which the effect reaches the 90% level. As a reminder, the bioavailability is the share of a dose that reaches the circulation, judged against a reference dose that is usually intravenous. A lower bioavailability goes with poor availability.

For `Cc1ccc(NC(=O)c2cccc(CN3C(=O)N(Cc4ccc5[nH]ncc5c4)[C@H](Cc4ccccc4)[C@H](O)[C@@H](O)[C@H]3Cc3ccccc3)c2)nc1`, the Cmax in data set [1] is less than 50 nM. In data set [2], this molecule gave an inhibition constant (Ki) of 0.048 nM. Further, the IC90 with MT2 was 4 nM.

On to `O=C(Cn1cncn1)c1cccc(CN2C(=O)N(Cc3ccc4[nH]ncc4c3)[C@H](Cc3ccccc3)[C@H](O)[C@@H](O)[C@H]2Cc2ccccc2)c1`, for which the highest level in data set [1] (Cmax) was 150 nM. This molecule registered a Ki in data set [2] of 0.022 nM. In the data set on MT2, the 90% effect concentration (IC90) came out at 51 nM.

Take `O=C1N(Cc2cccc(-c3nc[nH]n3)c2)[C@H](Cc2ccccc2)[C@H](O)[C@@H](O)[C@@H](Cc2ccccc2)N1Cc1ccc2[nH]ncc2c1`: the IC90 mutant/IC90 WT in data set [3] turned out to be 3.8; in data set [4], 3.3; in data set [5], 18. The Ki in data set [2] is 0.041 nM. The molecule further yielded an IC90 in the data set with MT2 of 24 nM.

As to `O=C(Nc1ncc[nH]1)c1cccc(CN2C(=O)N(Cc3cccc(C(=O)Nc4ncc[nH]4)c3)[C@H](Cc3ccccc3)[C@H](O)[C@@H](O)[C@H]2Cc2ccccc2)c1`, the IC90 mutant/IC90 WT in data set [6] turned out to be 0.4; in data set [3], 0.2; in data set [4] it was 0.7; in data set [5] it was 0.7. The same molecule returned an IC90 in the data set on MT2 of 60 nM.

As for `Nc1ccc(CN2C(=O)N(Cc3ccc4[nH]ncc4c3)[C@H](Cc3ccccc3)[C@H](O)[C@@H](O)[C@H]2Cc2ccccc2)cc1-n1cccn1`, the IC90 mutant/IC90 WT in data set [3] worked out at 70; in data set [4], 3.3; in data set [5] it was 50. This molecule gave a Ki in data set [2] of 0.045 nM. Besides, in the data set on MT2, the IC90 stood at 6 nM.

Take `O=C(Nc1nccs1)c1cccc(CN2C(=O)N(Cc3ccc4[nH]ncc4c3)[C@H](Cc3ccccc3)[C@H](O)[C@@H](O)[C@H]2Cc2ccccc2)c1`: the IC90 mutant/IC90 WT in data set [6] amounted to 7.3; in data set [3] it was 9; in data set [4] it was 2; in data set [5], 22. The molecule also showed a Ki in data set [2] of 0.016 nM. Besides, the 90% effect concentration (IC90) in the data set with MT2 was determined as 8 nM.

On to `O=C1N(Cc2cccc(NCc3nc4ccccc4s3)c2)[C@H](Cc2ccccc2)[C@H](O)[C@@H](O)[C@@H](Cc2ccccc2)N1Cc1ccc2[nH]ncc2c1`, for which the figures for the IC90 mutant/IC90 WT in data set [3], in data set [4] and in data set [5] were 25, 3.3 and 20, respectively. Besides, the inhibitory constant (Ki) in data set [2] is 0.059 nM. Further, in the data set with MT2, the 90% effect concentration (IC90) stood at 5 nM.

Turning to `Nc1ccc(CN2C(=O)N(Cc3ccc4[nH]ncc4c3)[C@H](Cc3ccccc3)[C@H](O)[C@@H](O)[C@H]2Cc2ccccc2)cc1-c1cc[nH]n1`, the IC90 mutant/IC90 WT in data set [3] was 2.1; in data set [4], 2.2; in data set [5] it was 20. In addition, the affinity in data set [2], expressed as Ki, was 0.025 nM. For the same molecule, the IC90 in the data set with MT2 came out at 22 nM.

In data set [2], `O=C1N(Cc2cccc(NCc3nc4ccccc4[nH]3)c2)[C@H](Cc2ccccc2)[C@H](O)[C@@H](O)[C@@H](Cc2ccccc2)N1Cc1ccc2[nH]ncc2c1` had a Ki of 0.016 nM. For the same molecule, in the data set with MT2, the IC90 was determined as 63 nM. Besides, the IC90 mutant/IC90 WT was 1 in data set [4] and 3 in data set [5].

In data set [1], `CNc1cc(CN2C(=O)N(Cc3ccc4[nH]ncc4c3)[C@H](Cc3ccccc3)[C@H](O)[C@@H](O)[C@H]2Cc2ccccc2)ccc1F` showed a Cmax of 670 nM. Further, the bioavailability in data set [7] was 14%. The same molecule yielded a Ki in data set [2] of 0.027 nM. This molecule also came in with an IC90 in the data set on MT2 of 7 nM.

`CC(=O)c1cccc(CN2C(=O)N(Cc3ccc4[nH]ncc4c3)[C@H](Cc3ccccc3)[C@H](O)[C@@H](O)[C@H]2Cc2ccccc2)c1` had a Cmax in data set [1] of 1300 nM. The bioavailability in data set [7] was found to be 25%. In data set [2], the affinity, expressed as Ki, was 0.036 nM. In the data set on MT2, this molecule had a concentration for an effect of 90% (IC90) of 15 nM.

In the case of `Nc1ccc(CN2C(=O)N(Cc3ccc4[nH]ncc4c3)[C@H](Cc3ccccc3)[C@H](O)[C@@H](O)[C@H]2Cc2ccccc2)cc1-n1cncn1`, in data set [1], the concentration peaked (Cmax) at 500 nM. Further, the values for the IC90 mutant/IC90 WT in data set [3], in data set [4] and in data set [5] were 9, 1 and 20, respectively. In data set [2], the Ki was 0.029 nM. The 90% effect concentration (IC90) with MT2 was determined as 35 nM.

Take `Nc1cccc(CN2C(=O)N(Cc3ccc4[nH]ncc4c3)[C@H](Cc3ccccc3)[C@H](O)[C@@H](O)[C@H]2Cc2ccccc2)c1`: the IC90 mutant/IC90 WT worked out at 20 in data set [6], 75 in data set [3], 6.8 in data set [4] and 200 in data set [5]. The peak level in data set [1] (Cmax) was 7200 nM. Besides, the bioavailability in data set [7] worked out at 93%. The same molecule had a Ki in data set [2] of 0.03 nM. Also, it took 11 nM to reach the 90% level in the data set on MT2 (IC90).

`Nc1ccc(CN2C(=O)N(Cc3ccc4[nH]ncc4c3)[C@H](Cc3ccccc3)[C@H](O)[C@@H](O)[C@H]2Cc2ccccc2)cc1` registered a Cmax in data set [1] of 10600 nM. Moreover, the IC90 mutant/IC90 WT in data set [3] was 170; in data set [4] it was 31; in data set [5] it was 240. In data set [7], this molecule gave a bioavailability of 100%. Besides, the Ki in data set [2] is 0.03 nM. Besides, in the data set with MT2, the 90% effect level (IC90) was put at 11 nM.

In data set [2], `N=C(NO)c1cccc(CN2C(=O)N(Cc3cccc(/C(N)=N/O)c3)[C@H](Cc3ccccc3)[C@H](O)[C@@H](O)[C@H]2Cc2ccccc2)c1` had an inhibition constant (Ki) of less than 0.01 nM. In addition, the IC90 in the data set on MT2 amounted to 300 nM. In addition, the IC90 mutant/IC90 WT was found to be 1 in data set [4] and 0.7 in data set [5].

On to `CNc1cccc(CN2C(=O)N(Cc3ccc4[nH]ncc4c3)[C@H](Cc3ccccc3)[C@H](O)[C@@H](O)[C@H]2Cc2ccccc2)c1`, for which the Cmax in data set [1] turned out to be 8000 nM. In data set [7], this molecule returned a bioavailability of 92%. Further, in data set [2], the Ki is 0.039 nM. In the data set on MT2, this molecule returned an IC90 of 8 nM.

As for `Nc1cccc(CN2C(=O)N(Cc3cccc(N)c3)[C@H](Cc3ccccc3)[C@H](O)[C@@H](O)[C@H]2Cc2ccccc2)c1` [MOZENAVIR], the IC90 mutant/IC90 WT is 27 in data set [6], 49 in data set [3], 10 in data set [4] and 100 in data set [5]. In the data set with MT2, this molecule gave a 90% effect concentration (IC90) of 130 nM.

Molecule `O=C(Cc1ccccn1)c1cccc(CN2C(=O)N(Cc3ccc4[nH]ncc4c3)[C@H](Cc3ccccc3)[C@H](O)[C@@H](O)[C@H]2Cc2ccccc2)c1` displayed a Cmax in data set [1] of 700 nM. In addition, the results for the IC90 mutant/IC90 WT in data set [3], in data set [4] and in data set [5] were 10, 1 and 5, respectively. Also, the Ki in data set [2] was determined as 0.073 nM. Also, in the data set on MT2, it took 15 nM to reach the 90% level (IC90).

Consider `O=C1N(Cc2ccc(CO)cc2)[C@H](Cc2ccccc2)[C@H](O)[C@@H](O)[C@@H](Cc2ccccc2)N1Cc1ccc(CO)cc1` [DMP-323], for which the IC90 mutant/IC90 WT was found to be 18 in data set [6], 93 in data set [3], 28 in data set [4] and 97 in data set [5]. In the data set with MT2, the IC90 is 57 nM.
